The text below walks through data of ChEMBL document CHEMBL1127479, “Synthesis and structure-activity studies of N,N'-diarylguanidine derivatives. N-(1-naphthyl)-N'-(3-ethylphenyl)-N'-methylguanidine: a new, selective noncompetitive NMDA receptor antagonist” (J Med Chem, 1994).

Bounds are passed on as bounds.

The target of one test is Glutamate NMDA receptor. In words: In vitro concentration required to inhibit specific [3H]MK-801 radioligand binding to N-methyl-D-aspartate (NMDA) receptor on rat brain membrane. In a few lines: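 Rat brain crude synaptic membranes, thawed, pretreated at 1 mg protein/mL with 0.01% Triton X-100 for 15 min at 37 °C, then washed three times by centrifugation. Filtration stop. IC50 taken from displacement curves or nonlinear least-squares regression.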
The compound `C/[N+](=C(/[NH-])Nc1cccc([N+](=O)[O-])c1)c1cccc2ccccc12` yielded a 50% inhibitory concentration (IC50) of 2800 nM.
On the same count and under the same terms, then `CC(C)c1ccccc1N=C(N)Nc1ccccc1C(C)C`, with 217 nM; and `Cc1cccc(NC(=N)Nc2cccc(C)c2)c1`, with 335 nM; and `CCc1ccccc1NC(=N)Nc1ccccc1CC`, with 820 nM.
On the same count and under the same terms, then `NC(=Nc1ccccc1I)Nc1ccccc1I`, with 228 nM; and `NC(=Nc1cccc2ccccc12)N(c1ccccc1)c1cccc2ccccc12`, with 484 nM; and `CCN(C(=N)N(C)c1cccc2ccccc12)c1cccc2ccccc12`, with 53 nM.
Same read-out and setting: under `NC(=Nc1cccc2ccccc12)N1CCCCCC1` stands 10000 nM; under `N=C(Nc1cccc2c1CCC2)Nc1cccc2c1CCC2`, 506 nM; under `CCc1cccc(N=C(N)N(C)c2cccc3ccccc23)c1`, 537 nM.
`Cc1cccc(N=C(N)N(C)c2cccc(C)c2)c1` registered an IC50 of 1990 nM.
On the same count and under the same terms, then `CCc1cccc(N(CC)C(N)=Nc2cccc3ccccc23)c1`, with 73 nM.
`CN(C(=N)Nc1cccc2ccccc12)c1cccc([N+](=O)[O-])c1` gave a concentration for half-maximal inhibition (IC50) of 87 nM.
On to `N=C(Nc1cccc2ccccc12)N1CCC(c2ccccc2)CC1`, for which the half-maximal inhibitory concentration (IC50) worked out at 10000 nM.
Same read-out and setting: then `CN(C(N)=Nc1cccc(N=[N+]=[N-])c1)c1cccc2ccccc12`, with 1690 nM; and `N=C(N1CCc2ccccc21)N1CCc2ccccc21`, with above 100000 nM.
Same read-out and setting: under `N=C(Nc1ccccc1)Nc1ccccc1` stands 3450 nM.
The same measure, in the same setting: then `CCc1ccc(NC(=N)Nc2ccc(CC)cc2)cc1`, with 10300 nM; and `CC(C)(C)c1ccccc1NC(=N)Nc1ccccc1C(C)(C)C`, with 38300 nM; and `CCc1cccc(NC(=N)Nc2cccc(CC)c2)c1`, with 168 nM.
Consider `CCCc1cccc(NC(=N)Nc2cccc(CCC)c2)c1`, for which the IC50 worked out at 2000 nM.
On the same count and under the same terms, under `N=C(Nc1cccc2ccccc12)Nc1cccc2ccccc12` stands 330 nM.
Still for that read-out and setting: under `NC(=Nc1ccc(Br)cc1)Nc1ccc(Br)cc1` stands 34000 nM; under `NC(=Nc1ccccc1-c1ccccc1)Nc1ccccc1-c1ccccc1`, 10000 nM; under `Cc1ccc(N=C(N)Nc2ccc(C)cc2)cc1`, 13300 nM.
The compound `CC(C)c1ccc(NC(=N)Nc2ccc(C(C)C)cc2)cc1` gave an IC50 of 23200 nM.
Turning to `CC(C)c1cccc(NC(=N)Nc2cccc(C(C)C)c2)c1`, the half-inhibitory concentration (IC50) is 407 nM.
As to `CCc1cccc(N(C)C(=N)N(CC)c2cccc3ccccc23)c1`, the IC50 was 97 nM.
The same measure, in the same setting: then `CN(C(=N)N(C)c1cccc2ccccc12)c1cccc2ccccc12`, with 69 nM.
Same read-out and setting: then `CN(C(N)=Nc1cccc2ccccc12)c1cccc2ccccc12`, with 115 nM.
Consider `CN(C(N)=Nc1cccc(N)c1)c1cccc2ccccc12`, for which the IC50 amounted to 10000 nM.
Still for that read-out and setting: then `CCc1cccc(N=C(N)N2CCC(c3ccccc3)CC2)c1`, with 10000 nM; and `Cc1cccc(NC(=N)Nc2cccc3ccccc23)c1`, with 192 nM.
The same measure, in the same setting: under `CC(C)c1ccccc1N=C(N)Nc1cccc2ccccc12` stands 102 nM.
The same measure, in the same setting: then `CCc1cccc(N(C)C(=N)N(C)c2cccc3ccccc23)c1`, with 100 nM; and `CN(C(=N)N(c1ccccc1)c1cccc2ccccc12)c1cccc2ccccc12`, with 470 nM; and `CN(C(N)=Nc1cccc2ccccc12)c1cccc(N=[N+]=[N-])c1`, with 65 nM.
`NC(=Nc1cccc2ccccc12)Nc1ccccc1I` came in with an IC50 of 209 nM.
The same measure, in the same setting: then `CN(C(N)=Nc1cccc2ccccc12)c1ccccc1`, with 1030 nM.
Still for that read-out and setting: then `CCN(C(N)=Nc1cccc2ccccc12)c1cccc2ccccc12`, with 117 nM.
In turn, `NC(=Nc1cccc2ccccc12)NCc1ccccc1` returned a half-maximal inhibitory concentration (IC50) of 2900 nM.
On the same count and under the same terms, under `N=C(Nc1cccc2ccccc12)N1CCCCC1` stands 10000 nM.
In the case of `COc1cccc(N=C(N)Nc2cccc(OC)c2)c1`, the 50% inhibitory concentration (IC50) turned out to be 493 nM.
The same measure, in the same setting: under `CCc1cccc(NC(=N)Nc2cccc3ccccc23)c1` stands 39 nM; under `N=C(Nc1ccc2ccccc2c1)Nc1ccc2ccccc2c1`, 12700 nM.
The same measure, in the same setting: under `CC(C)c1ccccc1N=C(N)N(C)c1cccc2ccccc12` stands 859 nM.
On the same count and under the same terms, then `CN(C(N)=Nc1cccc2ccccc12)c1cccc(N)c1`, with 2070 nM.
As for `CCc1cccc(N(C)C(N)=Nc2cccc3ccccc23)c1`, the IC50 was determined as 36 nM.
With `Cc1ccccc1NC(=N)Nc1ccccc1C` [DITOLYLGUANIDINE], the IC50 is 9120 nM.

Molecular target in the next test: not listed separately
In words: Tested in vitro for the concentration required to inhibit specific [3H]DTG radioligand binding to sigma receptor on guinea pig brain membrane.
Turning to `CCc1ccccc1NC(=N)Nc1ccccc1CC`, the concentration for half-maximal inhibition (IC50) was found to be 14 nM.
Still for that read-out and setting: then `CCc1ccc(NC(=N)Nc2ccc(CC)cc2)cc1`, with 245 nM; and `CC(C)(C)c1ccccc1NC(=N)Nc1ccccc1C(C)(C)C`, with 356 nM.
In the case of `NC(=Nc1ccccc1-c1ccccc1)Nc1ccccc1-c1ccccc1`, the IC50 worked out at 8110 nM.
